Experimental data gathered from unrelated publications.
Protocols differ between the studies behind these lines.

Compound | test system | setting | AUC
Cn1c(=O)oc2ccc(-c3ccc(C[C@@H](C#N)NC(=O)[C@@H]4CNCCCO4)cc3)cc21 | male human, plasma | oral, 65 mg, single dose, healthy volunteers | 24.7 µM·h
COc1ccc(Oc2cc(N(C)CCOc3ccc(CC4SC(=O)NC4=O)cc3)ncn2)cc1 (stereo not drawn) | male human, plasma | oral, 0.5 mg, multiple doses, once daily, steady state | 333 ng·h/mL
CS(=O)(=O)CCC#N | human, plasma | oral, 300 mg, multiple doses, once daily | 260000 ng·h/mL
CS(=O)(=O)CCNCc1ccc(-c2ccc3ncnc(Nc4ccc(OCc5cccc(F)c5)c(Cl)c4)c3c2)o1 | human, serum | oral, 1250 mg, single dose | 9070 ng·h/mL
NS(=O)(=O)NCCNc1nonc1C(=NO)Nc1ccc(F)c(Br)c1 | human, plasma | oral, 600 mg, multiple doses, twice daily, steady state, patients | 22.9 µM·h
COc1cc(C(=O)NC2CCN(C)CC2)c(F)cc1Nc1ncc(C(F)(F)F)c(Oc2cccc3c2C(=O)N(C)C3)n1 | human, plasma | oral, 200 mg, multiple doses, once daily, steady state, patients | 35.4 µM·h
CC(C)(C)OC[C@@H]1C(=O)NCCN1C(=O)C[C@H](N)Cc1cc(F)c(F)cc1F | male human, plasma | oral, 5 mg, multiple doses, steady state | 91.4 ng·h/mL
C[C@@H](c1ccc2nccn2c1)n1nnc2ncc(-c3cnn(C)c3)nc21 | human, plasma | oral, 600 mg | 12800 ng·h/mL
Cc1ccc(C(=O)N(CCCN)[C@@H](c2oc3cc(Cl)ccc3c(=O)c2Cc2ccccc2)C(C)C)cc1 | human, plasma | intravenous, 6 mg/m², single dose, patients, infusion | 8150 ng·h/mL
